Compounds with a hit are over-represented: about 0.95% of the library has one in this group of screens.
NCF1 inh = inhibitors of human p47phox binding; inhibition, % at 24.7 µM; P14598; p47phox/p22phox peptide binding, fluorescence polarization, 2 h; hit rate 0.53% among 220,000;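 active means inhibition above about 30%, limit read from the data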;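 further: 0% = p47phox with labelled peptide and 100% = labelled peptide alone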
Furin inh = human furin inhibition; P09958; purified furin, fluorogenic substrate cleavage; inhibition, % at 20 µM or 30 µM; hit rate 0.061% among 220,000; in the data active means inhibition above about 25%
Target sequence (P09958 108-714 limits assumed): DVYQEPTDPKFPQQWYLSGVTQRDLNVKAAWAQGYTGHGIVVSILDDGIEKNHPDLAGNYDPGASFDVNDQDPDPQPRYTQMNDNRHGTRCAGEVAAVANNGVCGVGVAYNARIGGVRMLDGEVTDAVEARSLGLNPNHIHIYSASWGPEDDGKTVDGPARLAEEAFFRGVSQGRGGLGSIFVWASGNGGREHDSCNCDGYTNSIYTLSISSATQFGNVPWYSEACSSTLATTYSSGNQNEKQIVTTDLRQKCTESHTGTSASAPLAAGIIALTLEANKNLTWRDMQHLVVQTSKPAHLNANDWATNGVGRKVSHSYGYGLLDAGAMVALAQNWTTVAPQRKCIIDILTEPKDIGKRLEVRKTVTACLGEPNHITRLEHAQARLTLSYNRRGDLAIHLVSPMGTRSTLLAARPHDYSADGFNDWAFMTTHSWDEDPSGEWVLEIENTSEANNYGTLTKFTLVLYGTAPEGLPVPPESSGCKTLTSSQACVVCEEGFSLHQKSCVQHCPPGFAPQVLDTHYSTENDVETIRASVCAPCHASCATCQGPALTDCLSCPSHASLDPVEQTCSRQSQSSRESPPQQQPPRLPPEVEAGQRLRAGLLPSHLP
ABCG2 inh = inhibitors of human ABCG2 transporter, ABCB1 counter-screen; IgMXP3 cells, JC-1 efflux, flow cytometry; AID 1325; hit rate 0.1% among 190,000; inhibition, % at 6.6 µM; Q9UNQ0;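 active means inhibition above 80%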;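 further: 0% = DMSO and 100% = nicardipine control wells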
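Read-out basis: Efflux inhibition in percent versus controls | Test system: ABCG2 IgMXP3 and barcoded ABCB1 CCRF-Adr cell mix | Quantity: 3 million cells/mL in well | Schedule: 10 min at 25 °C | Control set: Nicardipine as high control, DMSO as low control | Reagent: JC-1 as fluorescent efflux pump substrate | Signal: Flow cytometry of retained JC-1 fluorescence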
ABCB1 block = inhibitors of human ABCB1 transporter, ABCG2 counter-screen | CCRF-Adr cells, JC-1 efflux, flow cytometry | inhibition, % at 6.6 µM | hit rate 0.067% among 190,000 | AID 1326; in the data active means inhibition above about 40%;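 further: 0% = vehicle and 100% = reference inhibitor; higher value means more JC-1 retained so stronger ABCB1 efflux block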
HSV augment = increases HSV replication in cells; HSV replication augmentation in cells, fold increase; maximum fold increase; hit rate 0.005% among 220,000; AID 1956; in the data active means maximum fold increase above about 1.5; tested in PC3 cells
Arbovirus inh = antivirals against arbovirus infection; arbovirus infection cell-based antiviral screen; hit rate 0.37% among 200,000; inhibition, % at 10 µM; in the data active means inhibition above about 30%
Starred values were filed as active, the others as inactive; i = inactive; ? = inconclusive; · = no result given; + = active, no number.

SMILES	NCF1 inh	Furin inh	ABCG2 inh	ABCB1 block	HSV augment	Arbovirus inh
CCOc1ccc(-c2cc3nc(C4CCN(C(=O)OC(C)(C)C)CC4)c(C(=O)O)cn3n2)cc1	3.1	-24.7	0.4	0.0	i	49.5*
Cc1ccc(CCN2CC(C(=O)NCCCN3CCCCCC3)CC2=O)cc1 (stereo not drawn)	38.0*	-19.0	-0.9	-0.1	i	5.2
CN1C2=CC=CC=CC2=[N+](C)C12C([N+](=O)[O-])=CC(=[N+]([O-])[O-])C=C2[N+](=O)[O-] (stereo not drawn)	60.7*	-9.8	·	·	i	·
Cc1ccc2[nH]c3c(c2c1)CN(C(=O)CN1c2ccc(F)cc2CCC1C)CC3 (stereo not drawn)	196.3*	-0.4	2.1	1.0	i	-23.4
CN(C)CCCNC(=S)Nc1ccc(Br)cc1	-3.9	-7.4	·	·	i	·
CCOC(=O)C(CC)Sc1nnc(COc2ccc(C)cc2)n1-c1ccccc1 (stereo not drawn)	-13.9	28.4*	1.5	1.0	i	2.9
CC1CCN(C(=O)c2ccc(CNc3c(N4CCCC4)c(=O)c3=O)cc2)CC1	2.9	1.4	·	·	i	·
CCCC1=NN2C(=N)/C(=C\c3cc(C)n(Cc4ccccc4)c3C)C(=O)N=C2S1	-27.9	-9.5	·	·	i	·
O=C(Nc1nccs1)c1ccc(COc2ccccc2Cl)o1	-18.2	-13.5	6.1	0.4	i	-22.7
Cc1ccc2[nH]c3c(c2c1)CN(C(=O)CN1CCN(c2cccc(C)c2C)CC1)CC3	-19.8	-23.6	2.0	0.4	i	-17.7
Cc1ccc(Nc2nc(=O)c3cccnc3s2)c(Br)c1	1.4	-7.4	·	·	i	·
CC(C)C(c1nnnn1Cc1cccs1)N1CCN(C(=O)c2ccco2)CC1 (stereo not drawn)	0.1	-17.4	2.9	1.7	i	-4.5
CCOC(=O)c1sc(NC(=S)NC(=O)c2cccc(Cl)c2)c(C(=O)OCC)c1C	-5.6	-1.9	7.7	-0.4	i	36.6*
Nc1cc(C(=O)O)c(N)c2c1C(=O)c1ccccc1C2=O	+	-18.1	·	·	i	·
COC(=O)COc1ccc(/C=N/NC(=O)c2ccc(N(Cc3ccccc3)S(C)(=O)=O)cc2)cc1	54.6*	-5.5	0.1	·	i	-0.8
COc1ccc(C2C=C(c3ccc(Br)s3)Nc3ncnn32)cc1OC (stereo not drawn)	-21.1	-5.2	3.2	1.0	?	90.0*
CCN(CC)C(=O)CSc1nnc(-c2cnccn2)n1-c1ccccc1	-20.9	-9.6	-0.7	-0.2	i	0.4
Cc1nn(C)cc1S(=O)(=O)NC1CCCC1	-10.6	-8.2	3.9	1.2	i	-3.6
CCCCCCCCCCCCCCCC[n+]1cccc(C(=O)N(CC)CC)c1	107.5*	0.9	1.1	0.7	i	-40.6
Cc1oc(-c2ccccc2Cl)nc1CSCC(=O)N1CCCC1	-11.7	-16.8	3.5	0.8	i	32.7*
CC(O/N=C\c1ccccc1O)C(=O)Nc1ccccc1C(=O)N1CCOCC1 (stereo not drawn)	-5.9	-11.2	3.4	1.2	i	-6.2
O=C(O)c1cc(N/N=C2/CC(c3ccccc3)Oc3ccccc32)ccc1Cl (stereo not drawn)	-9.3	-6.1	-3.9	-0.6	i	32.0*
Cc1ccc(NC2c3ncccc3C(=O)N2C2CCCCC2)cc1C (stereo not drawn)	-13.0	-13.1	2.4	1.4	i	39.6*
COc1cccc(C2=CC(c3ccc(N(C)C)cc3)n3ncnc3N2)c1 (stereo not drawn)	-22.3	-15.5	4.5	1.1	?	45.7*
COc1ccc(C2NCCc3c2[nH]c2ccccc32)cc1CSc1nc2ccccc2s1 (stereo not drawn)	58.4*	-12.6	0.4	1.7	i	-35.2
SMILES	NCF1 inh	Furin inh	ABCG2 inh	ABCB1 block	HSV augment	Arbovirus inh
COC(=O)c1cc(Br)c(=O)n(-c2ccc(F)cc2)c1	31.3*	-9.1	2.4	0.3	i	4.7
COc1ccc(N)cc1-n1cnnn1	-0.8	-24.8	22.2	0.6	i	5.8
CCOc1ccc(-n2c(COc3ccc(C)cc3)nnc2SCC(N)=O)cc1	3.4	-1.2	3.0	0.0	i	11.5
CSC1=NSC2=NC(=O)/C(=C\c3cccs3)C(=N)N12	-17.9	3.1	78.2	1.4	i	40.9*
COc1ccc(-c2cc(-c3ccc(OC)c(OC)c3)n[nH]2)c(O)c1	-13.6	-10.4	1.3	0.1	i	31.8*
Cc1cc(C(F)(F)F)nn1Cc1n[nH]c(=S)n1-c1ccc(Cl)cc1	31.1*	-16.0	0.5	0.2	·	4.6
CC(C)C1=Nc2cccc3cccc(c23)N1	150.3*	-22.9	1.1	0.1	·	-1.5
O=C1CC(N2CCC(Cc3ccccc3)CC2)C(=O)N1CCc1ccccc1 (stereo not drawn)	-12.5	-12.6	0.0	0.7	i	30.4*
